Experimental data reported in paper PMC3697071 (Natural product communications, 2010).

Legend:
[1] = system: P. falciparum D6 (chloroquine-sensitive, Sierra Leone); assay: Antimalarial/parasite LDH assay, D6 clone; assay type: cell-based, Plasmodium falciparum; settings: chloroquine-sensitive clone D6
[2] = system: P. falciparum W2 (chloroquine-resistant, Indochina); assay: Antimalarial/parasite LDH assay, W2 clone; assay type: cell-based, Plasmodium falciparum; settings: chloroquine-resistant clone W2
[3] = system: monkey kidney fibroblasts (VERO); assay: Cytotoxicity assay; assay type: cell-based; settings: VERO cells; max dose […] for pure compounds
[4] = system: Leishmania donovani promastigotes; assay: Antileishmanial assay; assay type: cell-based; settings: promastigotes, 72 h
[5] = system: Candida glabrata ATCC 90030; assay: Antimicrobial assay; assay type: cell-based; settings: first value of IC50/MIC
Candida krusei ATCC 6258 = assay: Antimicrobial assay; assay type: cell-based; settings: first value of IC50/MIC
[6] = system: Cryptococcus neoformans ATCC 90113; assay: Antimicrobial assay; assay type: cell-based
[7] = system: Aspergillus fumigatus ATCC 90906; assay: Antimicrobial assay; assay type: cell-based
[8] = system: Candida albicans ATCC 90028; assay: Antimicrobial assay; assay type: cell-based; settings: first value of IC50/MIC
[9] = system: Staphylococcus aureus ATCC 29213; assay: Antimicrobial assay; assay type: cell-based
In short: (§1)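 Modified CLSI broth susceptibility method. Ciprofloxacin drug control in each assay. […] MIC is the lowest test concentration allowing no detectable growth.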

[10] = system: methicillin-resistant S. aureus ATCC 43300 (MRS); assay: Antimicrobial assay; assay type: cell-based, Staphylococcus aureus; settings: methicillin-resistant S. aureus
In short: as §1

[11] = system: Escherichia coli ATCC 35218; assay: Antimicrobial assay; assay type: cell-based; settings: first value of IC50/MIC
In short: as §1

[12] = system: Pseudomonas aeruginosa ATCC 27853; assay: Antimicrobial assay; assay type: cell-based; settings: first value of IC50/MIC
In short: as §1

[13] = system: Mycobacterium intracellulare ATCC 23068; assay: Antimicrobial assay; assay type: cell-based; settings: first value of IC50/MIC
In short: as §1

Plasmodium falciparum = assay: Antimalarial/parasite LDH assay, strains not distinguished in text; assay type: cell-based; settings: result in words
In short: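 Colorimetric assay of parasite lactate dehydrogenase (pLDH) activity in P. falciparum cultures, run in 96-well format on two strains: Sierra Leone D6 (chloroquine-sensitive) and Indochina W2 (chloroquine-resistant). DMSO served as vehicle control, with artemisinin and chloroquine as drug controls.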

For `CC(C)c1cc2c(c(O)c1O)[C@@]1(C)CCCC(C)(C)C1=C(O)C2=O` [Compound 7, 6-hydroxysalvinolone], the “P. falciparum D6 IC50” value [1] was 1.8 µg/mL, the “P. falciparum W2 IC50” value [2] was 2.5 µg/mL and the “VERO TC50” value [3] was 4.5 µg/mL. For the same molecule, the “L. donovani IC50” value [4] was 3.2 µg/mL, the “L. donovani IC90” value [4] was 6.5 µg/mL and the “C. glabrata IC50” value [5] was “−/− (- =Not Active)”. The “C. krusei IC50” value (Candida krusei ATCC 6258) was “−/− (- =Not Active)”, the “C. neoformans IC50” value ([6]; first value of IC50/MIC) was 0.96 µg/mL and the “C. neoformans MIC” value ([6]; second value of IC50/MIC) was 2.5 µg/mL. The “A. fumigatus IC50” value ([7]; first value of IC50/MIC) was 11.2 µg/mL, the “A. fumigatus MIC” value ([7]; second value of IC50/MIC) was “−” and the “C. albicans IC50” value [8] was “−/− (- =Not Active)”. The “S. aureus IC50” value ([9]; first value of IC50/MIC) was 1.75 µg/mL, the “S. aureus MIC” value ([9]; second value of IC50/MIC) was 5 µg/mL and the “MRS IC50” value ([10]; first value of IC50/MIC) was 1.56 µg/mL. For the same molecule, the “MRS MIC” value ([10]; second value of IC50/MIC) was 2.5 µg/mL, the “E. coli IC50” value [11] was “−/− (=Not Active)” and the “P. aureginosa IC50” value [12] was “−/− (=Not Active)”. The “M. intracellulare IC50” value [13] was “−/− (=Not Active)” and the “antimalarial activity against Plasmodium falciparum” value (Plasmodium falciparum) was “weak antimalarial activity”.
